Laboratory results reported in ChEMBL document CHEMBL5356992, “New nitazoxanide derivatives: design, synthesis, biological evaluation, and molecular docking studies as antibacterial and antimycobacterial agents” (RSC Med Chem, 2023).
Converted amounts (≈) assume the structure as drawn.

Experiments:
[1] = test system: Pseudomonas aeruginosa; experiment: Antibacterial activity against Pseudomonas aeruginosa ATCC 27853 by broth microdilution method; format: functional
Summary of the method: (§1)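 CLSI broth microdilution on wild-type strains. E. coli ATCC 8739, P. aeruginosa ATCC 27853 and K. pneumoniae ATCC 10031 served as Gram-negatives. S. aureus ATCC 6538 and E. faecalis ATCC 19433 served as Gram-positives. H. pylori ATCC 700392 was tested as the […]. Ciprofloxacin was the reference drug. MIC is given in μM as the mean of three experiments.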

[2] = test system: Klebsiella pneumoniae; experiment: Antibacterial activity against Klebsiella pneumoniae ATCC 10031 by broth microdilution method; format: functional; summary of the method: as §1
[3] = test system: Enterococcus faecalis; experiment: Antibacterial activity against Enterococcus faecalis ATCC 19433 by broth microdilution method; format: functional; summary of the method: as §1
[4] = test system: Helicobacter pylori; experiment: Antibacterial activity against Helicobacter pylori ATCC 700392 by broth microdilution method; format: functional; summary of the method: as §1
[5] = test system: Mycobacterium tuberculosis; experiment: Antimycobacterial activity against Mycobacterium tuberculosis H37Rv incubated for 7 days by alamar blue assay; format: functional; conditions: 168 h, time 7 day
Summary of the method: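 Two-fold serial dilutions in 7H9-S, with growth and sterile controls, incubated at 37 °C for 7 days. Alamar Blue then added and incubated overnight. MIC is the lowest concentration preventing the blue-to-pink change. Means of three experiments.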

[6] = test system: Escherichia coli; experiment: Antibacterial activity against Escherichia coli ATCC 8739 by broth microdilution method; format: functional; summary of the method: as §1
[7] = test system: Staphylococcus aureus; experiment: Antibacterial activity against Staphylococcus aureus ATCC 6538 by broth microdilution method; format: functional; summary of the method: as §1
[8] = test system: Staphylococcus aureus; experiment: Potency index, ratio of nitazoxanide MIC to test compound MIC for antibacterial activity against Staphylococcus aureus ATCC 6538; format: functional
[9] = test system: Escherichia coli; experiment: Potency index, ratio of nitazoxanide MIC to test compound MIC for antibacterial activity against Escherichia coli ATCC 8739; format: functional
[10] = test system: Klebsiella pneumoniae; experiment: Potency index, ratio of nitazoxanide MIC to test compound MIC for antibacterial activity against Klebsiella pneumoniae ATCC 10031; format: functional
[11] = test system: Enterococcus faecalis; experiment: Potency index, ratio of nitazoxanide MIC to test compound MIC for antibacterial activity against Enterococcus faecalis ATCC 19433; format: functional
[12] = test system: Pseudomonas aeruginosa; experiment: Potency index, ratio of nitazoxanide MIC to test compound MIC for antibacterial activity against Pseudomonas aeruginosa ATCC 27853; format: functional
[13] = test system: RAW264.7; experiment: Cytotoxicity against mouse RAW264.7 cells at 25 ug/ml incubated for 48 hrs by MTT assay; format: toxicity, cell-based; conditions: raw264.7, 48 h, at 25 µg/mL
Summary of the method: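 RAW 264.7 mouse macrophages were grown in RPMI with 10% FBS plus penicillin/streptomycin to 80–90% confluency. About 5000 cells/well were seeded on poly-L-lysine-coated plates and held 24 h at 37 °C, 5% CO2. Compound was added at 25 μg mL−1 for 48 h at 37 °C. MTT (0.5 mg mL−1) was added for 3 h, and formazan was read at 595 and 625 nm. Result is % inhibition.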

[14] = Selectivity index, ratio of cytotoxicity against mouse RAW264.7 cells to MIC for Mycobacterium tuberculosis H37Rv; format: toxicity, cell-based; conditions: read-out: Selectivity Index
Summary of the method: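 SI is cytotoxicity divided by the MABA MIC (μg mL⁻¹) against H37Rv. For cytotoxicity, RAW 264.7 cells were grown in RPMI with 10% FBS and penicillin/streptomycin. About 5000 cells per well were seeded on poly-L-lysine plates and held 24 h at 37 °C, 5% CO2. Compounds were added at 25 μg mL⁻¹ for 48 h, then MTT (0.5 mg mL⁻¹) for 3 h. Formazan was read at 595/625 nm and reported as % inhibition.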

[15] = test system: Mycobacterium tuberculosis; experiment: Potency index, ratio of nitazoxanide MIC to test compound MIC for antitubercular activity against Mycobacterium tuberculosis H37Rv; format: functional
[16] = test system: Mycobacterium tuberculosis; experiment: Potency index, ratio of ethambutol MIC to test compound MIC for antitubercular activity against Mycobacterium tuberculosis H37Rv; format: functional

| SMILES | MIC [1] | MIC [2] | MIC [3] | MIC [4] | MIC [5] | MIC [6] | MIC [7] | Ratio [8] | Ratio [9] | Ratio [10] | Ratio [11] | Ratio [12] | Cell growth inhibition [13] | selectivity ratio [14] | Ratio [15] | Ratio [16] |
| --- | --- | --- | --- | --- | --- | --- | --- | --- | --- | --- | --- | --- | --- | --- | --- | --- |
| O=C(Nc1ncc([N+](=O)[O-])s1)c1ccc(-n2cc(CO)nn2)cc1O | 353 µM (≈ 128 µg/mL) | 88.3 µM (≈ 32 µg/mL) | 132 µM (≈ 48 µg/mL) | 44.1 µM (≈ 16 µg/mL) | > 25 µg/mL | – | – | – | – | – | – | – | – | – | – | – |
| O=C(Nc1ncc([N+](=O)[O-])s1)c1ccc(-n2cc(CN3CCOCC3)nn2)cc1O | 148 µM (≈ 64 µg/mL) | 18.5 µM (≈ 8 µg/mL) | – | 9.27 µM (≈ 4 µg/mL) | > 25 µg/mL | 1190 µM (≈ 512 µg/mL) | 6.95 µM (≈ 3 µg/mL) | 25 | – | – | – | – | – | – | – | – |
| Cc1ccc2c(c1)C(=O)C(=O)N2Cc1cn(-c2ccc(C(=O)Nc3ncc([N+](=O)[O-])s3)c(O)c2)nn1 | 7.91 µM (≈ 4 µg/mL) | 3.95 µM (≈ 2 µg/mL) | 5.93 µM (≈ 3 µg/mL) | 2.96 µM (≈ 1.5 µg/mL) | > 25 µg/mL | 1.48 µM (≈ 0.748 µg/mL) | 506 µM (≈ 256 µg/mL) | – | 20 | <=20 | 25 | – | – | – | – | – |
| COC(=O)c1cn(-c2ccc(C(=O)Nc3ncc([N+](=O)[O-])s3)c(O)c2)nn1 | 15.4 µM (≈ 6 µg/mL) | 5.12 µM (≈ 2 µg/mL) | – | 3.84 µM (≈ 1.5 µg/mL) | > 25 µg/mL | 3.84 µM (≈ 1.5 µg/mL) | 10.2 µM (≈ 4 µg/mL) | – | 20 | <=20 | – | – | – | – | – | – |
| CC[C@@H](CO)NCCN[C@@H](CC)CO [ETHAMBUTOL] | – | – | – | – | 1.56 µg/mL (≈ 7.64 µM) | – | – | – | – | – | – | – | – | – | – | – |
| O=C(Nc1ncc([N+](=O)[O-])s1)c1ccc(-n2cc(CN3C(=O)C(=O)c4cc(Br)ccc43)nn2)cc1O | 5.26 µM (≈ 3 µg/mL) | 4.38 µM (≈ 2.5 µg/mL) | 8.76 µM (≈ 5 µg/mL) | 3.5 µM (≈ 2 µg/mL) | > 25 µg/mL | 21 µM (≈ 12 µg/mL) | 0.87 µM (≈ 0.496 µg/mL) | 25 | – | <=20 | – | >50 | – | – | – | – |
| O=C(O)c1cn(-c2ccc(C(=O)Nc3ncc([N+](=O)[O-])s3)c(O)c2)nn1 | 10.6 µM (≈ 4 µg/mL) | 15.9 µM (≈ 6 µg/mL) | – | 21.2 µM (≈ 8 µg/mL) | 25 µg/mL (≈ 66.4 µM) | 6.64 µM (≈ 2.5 µg/mL) | 85 µM (≈ 32 µg/mL) | – | – | – | – | – | 27.5% | 1 | – | – |
| O=C(Nc1ncc([N+](=O)[O-])s1)c1ccccc1O [TIZOXANIDE] | 362 µM (≈ 96 µg/mL) | 241 µM (≈ 64 µg/mL) | 136 µM (≈ 36 µg/mL) | 11.3 µM (≈ 3 µg/mL) | – | 181 µM (≈ 48 µg/mL) | 151 µM (≈ 40 µg/mL) | – | – | – | – | – | – | – | – | – |
| CO[C@H]1/C=C/O[C@@]2(C)Oc3c(C)c(O)c4c(O)c(c(/C=N/N5CCN(C)CC5)c(O)c4c3C2=O)NC(=O)/C(C)=C\C=C\[C@H](C)[C@H](O)[C@@H](C)[C@@H](O)[C@@H](C)[C@H](OC(C)=O)[C@@H]1C [RIFAMPIN] | – | – | – | – | 0.1 µg/mL (≈ 0.122 µM) | – | – | – | – | – | – | – | – | – | – | – |
| Cc1ccc(-c2cn(-c3ccc(C(=O)Nc4ncc([N+](=O)[O-])s4)c(O)c3)nn2)cc1 | 303 µM (≈ 128 µg/mL) | – | 75.8 µM (≈ 32 µg/mL) | 5.91 µM (≈ 2.5 µg/mL) | 25 µg/mL (≈ 59.2 µM) | 7.1 µM (≈ 3 µg/mL) | 1210 µM (≈ 512 µg/mL) | – | – | – | – | – | 27.6% | 1 | – | – |
| NNC(=O)c1ccncc1 [ISONIAZID] | – | – | – | – | 0.05 µg/mL (≈ 0.365 µM) | – | – | – | – | – | – | – | – | – | – | – |
| O=C(Nc1ncc([N+](=O)[O-])s1)c1ccc(-n2cc(-c3ccccc3)nn2)cc1O | – | 39.2 µM (≈ 16 µg/mL) | 19.6 µM (≈ 8 µg/mL) | 14.7 µM (≈ 6 µg/mL) | > 25 µg/mL | – | 29.4 µM (≈ 12 µg/mL) | – | – | – | – | – | – | – | – | – |
| CC(=O)Oc1cc(N=[N+]=[N-])ccc1C(=O)Nc1ncc([N+](=O)[O-])s1 | 91.9 µM (≈ 32 µg/mL) | 34.5 µM (≈ 12 µg/mL) | 2.15 µM (≈ 0.749 µg/mL) | 11.5 µM (≈ 4 µg/mL) | 1.56 µg/mL (≈ 4.48 µM) | 8.61 µM (≈ 3 µg/mL) | 11.5 µM (≈ 4 µg/mL) | – | – | – | 25 | – | 17.54% | 16 | 5 | 1.7 |
